Data reported in paper PMC8554411 (Pharmacology Research & Perspectives, 2021).
“And” between values parts separate entries of the source, which are not always exact repeats. Identical values can stand only once.

Assays:
mu opioid receptor [1] = molecular target: mu opioid receptor (Rattus norvegicus, UniProt P33535); format: in vivo
human mu opioid receptor [2] = molecular target: T1, human mu opioid receptor (Homo sapiens, UniProt P35372); assay: cell-based; conditions: HEK293, read-out: DAMGO Emax, inhibition of forskolin stimulated cAMP levels
human mu opioid receptor [3] = molecular target: T1, human mu opioid receptor; format: cell-based
[4] = molecular target: human kappa opioid receptors (Homo sapiens, UniProt P41145); format: cell-based
kappa opioid receptor = kappa opioid receptor (Rattus norvegicus, UniProt P34975); conditions: in vivo
delta opioid receptor = delta opioid receptor (Rattus norvegicus, UniProt P33533); format: in vivo
[5] = molecular target: human delta opioid receptors (Homo sapiens, UniProt P41143); format: cell-based; conditions: MCAM 20 nM
Outline: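 HEK293 cells stably co-expressing the GloSensor 22F cAMP sensor and human delta receptor were kept under hygromycin B/G418 selection and plated at 40 000/well. They were loaded 2 h in the dark at 30°C with 450 μg/ml D-luciferin. Antagonist was added 15 min before agonist or during loading; for washout, medium was replaced twice. Luminescence was read at 30°C, 1 Hz: 5 min baseline, 5 min agonist, then 30 min forskolin (10 μM). Results were expressed as % forskolin stimulation; ≥4 experiments, triplicate.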

mu opioid receptor [6] = conditions: mice treated with MCAM; cited from earlier work
human mu opioid receptor [7] = molecular target: T1, human mu opioid receptor; format: cell-based; remark: listed apart in the source

T1 sequence (P35372 whole entry): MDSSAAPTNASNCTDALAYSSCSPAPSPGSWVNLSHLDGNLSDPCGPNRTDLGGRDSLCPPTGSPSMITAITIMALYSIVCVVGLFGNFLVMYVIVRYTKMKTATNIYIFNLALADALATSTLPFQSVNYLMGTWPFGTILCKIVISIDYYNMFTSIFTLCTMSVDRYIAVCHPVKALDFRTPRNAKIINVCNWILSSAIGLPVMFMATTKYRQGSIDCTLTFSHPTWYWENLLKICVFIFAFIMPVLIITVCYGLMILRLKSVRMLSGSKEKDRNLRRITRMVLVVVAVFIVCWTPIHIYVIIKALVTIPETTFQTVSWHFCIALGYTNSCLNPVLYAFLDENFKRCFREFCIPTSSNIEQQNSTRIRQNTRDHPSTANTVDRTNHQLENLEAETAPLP
Sequence of human delta opioid receptors (P41143 whole entry): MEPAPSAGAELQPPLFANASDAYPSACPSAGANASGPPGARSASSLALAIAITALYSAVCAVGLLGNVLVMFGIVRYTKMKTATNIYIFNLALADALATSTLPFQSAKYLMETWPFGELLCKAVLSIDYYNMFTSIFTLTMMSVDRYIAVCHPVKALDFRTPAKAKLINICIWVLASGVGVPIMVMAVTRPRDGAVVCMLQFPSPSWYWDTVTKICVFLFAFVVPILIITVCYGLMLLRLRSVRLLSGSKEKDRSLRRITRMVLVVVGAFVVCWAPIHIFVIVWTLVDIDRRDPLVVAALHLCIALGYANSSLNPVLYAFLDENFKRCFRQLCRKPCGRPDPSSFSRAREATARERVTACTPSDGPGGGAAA
Sequence of human kappa opioid receptors (P41145 whole entry): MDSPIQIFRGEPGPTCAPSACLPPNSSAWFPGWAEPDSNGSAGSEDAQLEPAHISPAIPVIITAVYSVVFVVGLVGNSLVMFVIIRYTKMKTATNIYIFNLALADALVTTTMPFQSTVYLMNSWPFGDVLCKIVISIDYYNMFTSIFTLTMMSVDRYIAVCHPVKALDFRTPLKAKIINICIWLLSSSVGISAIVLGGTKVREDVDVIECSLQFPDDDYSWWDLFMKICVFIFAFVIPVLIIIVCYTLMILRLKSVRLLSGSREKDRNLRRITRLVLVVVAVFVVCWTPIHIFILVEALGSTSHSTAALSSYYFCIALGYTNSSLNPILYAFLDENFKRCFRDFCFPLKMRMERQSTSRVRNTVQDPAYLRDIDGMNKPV
Sequence of delta opioid receptor (P33533 whole entry): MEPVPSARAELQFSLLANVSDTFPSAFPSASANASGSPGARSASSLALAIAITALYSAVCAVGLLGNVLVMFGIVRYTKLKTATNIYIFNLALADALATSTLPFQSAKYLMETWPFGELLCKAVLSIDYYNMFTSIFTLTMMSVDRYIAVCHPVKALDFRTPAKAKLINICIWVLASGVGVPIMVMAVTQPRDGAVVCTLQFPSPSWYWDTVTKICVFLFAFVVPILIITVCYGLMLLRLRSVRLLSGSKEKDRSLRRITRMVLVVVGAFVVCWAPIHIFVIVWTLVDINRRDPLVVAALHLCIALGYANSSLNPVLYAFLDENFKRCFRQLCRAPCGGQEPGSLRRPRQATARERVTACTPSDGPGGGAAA
Sequence of mu opioid receptor (Rattus norvegicus, UniProt P33535) (P33535 whole entry): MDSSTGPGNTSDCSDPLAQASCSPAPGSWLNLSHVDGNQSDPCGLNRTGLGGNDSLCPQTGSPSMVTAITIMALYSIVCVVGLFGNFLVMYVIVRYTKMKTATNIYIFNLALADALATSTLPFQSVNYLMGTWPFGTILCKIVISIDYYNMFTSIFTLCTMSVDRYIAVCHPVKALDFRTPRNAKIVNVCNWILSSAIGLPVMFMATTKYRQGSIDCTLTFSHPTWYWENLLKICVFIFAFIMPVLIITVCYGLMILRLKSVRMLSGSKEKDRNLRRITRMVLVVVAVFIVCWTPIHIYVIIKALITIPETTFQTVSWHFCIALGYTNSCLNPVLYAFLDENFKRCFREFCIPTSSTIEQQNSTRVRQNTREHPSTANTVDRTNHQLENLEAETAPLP
Sequence of kappa opioid receptor (P34975 whole entry): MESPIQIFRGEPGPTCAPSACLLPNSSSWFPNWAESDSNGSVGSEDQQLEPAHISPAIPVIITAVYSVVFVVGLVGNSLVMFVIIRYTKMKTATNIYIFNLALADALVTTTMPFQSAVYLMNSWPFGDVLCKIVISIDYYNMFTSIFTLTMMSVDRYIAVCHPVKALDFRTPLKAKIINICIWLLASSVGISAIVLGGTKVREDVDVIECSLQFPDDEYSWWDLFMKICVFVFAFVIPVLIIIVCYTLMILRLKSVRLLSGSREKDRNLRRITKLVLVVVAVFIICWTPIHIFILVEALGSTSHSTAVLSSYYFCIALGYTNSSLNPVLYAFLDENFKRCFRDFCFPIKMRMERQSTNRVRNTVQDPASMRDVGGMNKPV

Compound: C[C@@H](NC(=O)[C@@H](N)Cc1ccc(O)cc1)C(=O)NCC(=O)N(C)[C@@H](Cc1ccccc1)C(=O)NCCO [DAMGO, [D‐Ala^2,N‐MePhe^4,Gly‐ol^5]‐enkephalin]
- effect of agonist on PGE2-stimulated thermal allodynia (mu opioid receptor [1]; DAMGO 20 μg i.pl., vehicle pretreatment, rat hindpaw): reduced
- Emax (human mu opioid receptor [2]): 85%
- Emax (maximal inhibition of forskolin-stimulated cAMP levels) by DAMGO (human mu opioid receptor [3]): 43% ± 2% and 46% ± 3% and 48% ± 5%
- response to DAMGO (inhibition of forskolin-stimulated cAMP levels) (human mu opioid receptor [3]): essentially abolished

Compound: Cc1ccc(/C=C/C(=O)N[C@@]23CCC(=O)[C@@H]4Oc5c(O)ccc6c5[C@@]42CCN(CC2CC2)[C@@H]3C6)cc1 [MCAM, 14β‐(4′‐methylcinnamoylamido)‐7,8‐dihydro‐N‐cyclopropylmethyl‐normorphinone]
- change in the maximal response to U50488 [4]: no change
- rightward shift of the curve for U50488 by the antagonist [4]: ~ 10 fold
- effect of washout on antagonism at kappa receptors ([4]; MCAM 50 nM, 2 h, then wash): fully reversed
- effect of antagonist on U50488-mediated antinociceptive response (kappa opioid receptor): did not block
- effect of antagonist on the antinociceptive response to U50488 (kappa opioid receptor): antagonized
- effect of antagonist on the antinociceptive response to DPDPE (delta opioid receptor; MCAM 0.5 μg/50 μl i.pl., 15 min pretreatment): antagonized
- effect of antagonist on DPDPE-mediated antinociceptive response (delta opioid receptor; tested 24 h after MCAM administration i.pl.): did not block
- change in the maximal response to DPDPE ([5]; 15 min or 2 h pretreatment): no change
- rightward shift of the curve for DPDPE by the antagonist ([5]; 15 min or 2 h pretreatment): ~ 10 fold
- effect of washout on antagonism at delta receptors ([5]; 2 h, then wash): fully reversed
- effect of antagonist on the antinociceptive response to DAMGO (mu opioid receptor [1]; MCAM 0.25 μg/50 μl i.pl., 15 min pretreatment): antagonized
- 3H-DAMGO binding in brain tissue (mu opioid receptor [6]): reduced
- effect of antagonist alone on forskolin-stimulated cAMP levels (human mu opioid receptor [3]): did not alter
- effect of washout on antagonism of DAMGO (human mu opioid receptor [3]): did not alter
- effect of washout on the reduction of the DAMGO maximal response (human mu opioid receptor [3]): insensitive to washout
- rightward shift of the morphine concentration response curve by the antagonist (human mu opioid receptor [3]): 10 fold

Compound: COC(=O)/C=C/C(=O)N[C@@H]1CC[C@@]2(O)[C@H]3Cc4ccc(O)c5c4[C@@]2(CCN3CC2CC2)[C@H]1O5 [β‐FNA, β‐funaltrexamine]
- rightward shift of the DAMGO curve by the antagonist (human mu opioid receptor [7]): about 100 fold
- effect of antagonist alone on forskolin-stimulated cAMP levels (human mu opioid receptor [3]): had no effect
- effect of washout on antagonism of DAMGO (human mu opioid receptor [3]): not sensitive to washout
